Source: PubChem (several laboratories)
Sampled rows, rich in hits. Any-hit rate of the full collection: about 3.9%.
APP 5'UTR act = activates APP 5'UTR luciferase reporter | AID 1276 | activation, % at 2 µM | SH-SY5Y APP 5'UTR luciferase reporter, luminescence; zero percent = DMSO vehicle wells | actives 1% (n = 190,000);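 active means activation above a set limit, based on mean plus 3 SD of controls, cut at about 140% in these data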
STAT3 activator = activators of IL-6 induced STAT3 signaling; actives 0.91% (n = 190,000); U3A cells, IL-6 STAT3-luciferase reporter, luminescence; 100% = signal with IL-6 EC80 alone; activation (% of control), % at 5.6 µM;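 active means activation above the screen-wide mean of compound activation plus 3 SD, cut at about 130% in these data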;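 further: 0% = background luminescence of wells with medium and substrate only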
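Material: human U3A cells carrying STAT3-luciferase construct. Measured by: reporter luminescence signal. Timing: compound 1 h, then IL-6 6 h at 37 °C.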
STAT1 blocker = inhibitors of IFN-gamma induced STAT1 signaling | NIH 3T3 STAT1-luciferase reporter, luminescence | inhibition, % at 5.5 µM | actives 0.35% (n = 200,000);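 active means inhibition above a set limit, the mean inhibition across all tested compounds plus 3 SD, cut at about 34% in these data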;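 further: 0% = IFN-gamma with DMSO and 100% = IFN-gamma with 300 µM nifuroxazide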
STAT1 act = STAT1 signaling activation | NIH 3T3 STAT1-luciferase reporter, IFN-gamma, luminescence; 100% = IFN-gamma alone, no compound | activation (% of control), % at 5.5 µM | actives 2.6% (n = 200,000);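 active means activation above the screen-wide mean activation plus 3 SD, cut at about 130% in these data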;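 further: raw ratio to IFN-gamma control signal so 100% means no change and 0% no light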
NF-kB expr up = raises NF-kB expression in human neuronal cells; actives 1.6% (n = 190,000); fold change at 12.5 µM; NF-kB reporter expression; hits give high values; in the data active means fold change above about 3.3
Pf gametocyte = P. falciparum stage V gametocyte viability inhibition; P. falciparum stage V gametocytes, ATP luminescence, 24 h; inhibition, % at 10.9 µM; actives 0.065% (n = 150,000);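 active means inhibition above the mean plus 3 SD of compounds within the control limits, set per campaign, cut at about 38% in these data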;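 further: 0% = DMSO wells and 100% = medium only without gametocytes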
STAT1 activ conf = STAT1 activation, confirmation assay; shares compounds with STAT1 act; AID 1262; activation (% of control), % at 5.7 µM; NIH 3T3 STAT1-luciferase reporter, IFN-gamma potentiation, luminescence; 100% = IFN-gamma EC80 alone, no compound; actives 97% (n = 1,200);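 active means activation above a set limit carried over from the earlier primary STAT1 screen, cut at about 140% in these data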;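 further: simple ratio to median IFN-gamma plus DMSO wells so 0% means no light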
NFkB act STAT1ct = NF-kappaB activation in STAT1 activator counter-screen | shares compounds with STAT1 act | HEK293T NF-kB luciferase reporter, TNF-alpha stimulated, luminescence; 100% = TNF-alpha with vehicle only | activation (% of control), % at 5.7 µM | actives 43% (n = 1,200) | AID 1306;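 active means activation above the mean of solvent-only control wells plus 3 SD, set per campaign, cut at about 130% in these data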;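 further: TNF-alpha given at a submaximal dose yielding about 80% of full reporter signal; values are well signal over median control so 100% means no change and 0% no light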
STAT3 act STAT1c = activates human STAT3, counter-screen to STAT1 activators. shares compounds with STAT1 act. U3A cells STAT3-luciferase reporter, IL-6, luminescence; cells lack STAT1; 100 = IL-6 alone, no compound effect. activation (% of control), % at 5.7 µM. actives 46% (n = 1,200);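 active means activation above the solvent-only control well mean plus 3 SD, set per plate batch, cut at about 110% in these data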;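 further: 0% = no luminescence and 100% = median IL-6 plus DMSO wells; higher means more STAT3 reporter activation so hits are non-selective activators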
* hit, by the source's call; . = no result shown.

SMILES	APP 5'UTR act	STAT3 activator	STAT1 blocker	STAT1 act	NF-kB expr up	Pf gametocyte	STAT1 activ conf	NFkB act STAT1ct	STAT3 act STAT1c
CC(=O)c1cnc(SCc2ccc(Cl)cc2)nc1C	10.3	97.3	-115.0	202.0*	4.71*	10.5	172.4*	111.1	101.0
O=c1c2ccccc2nnn1CSc1ccccc1F	152.3*	86.5	-60.3	159.9*	4.66*	.	198.3*	115.3	103.2
Cc1cc(C(=O)CSc2nc3ccc(Cl)cc3[nH]2)c(C)n1C	11.3	83.4	10.5	90.4	0.73	-14.9	.	.	.
CC(C)(C)C(=O)Nc1nc(-c2ccccc2)ns1	144.5*	93.5	-70.7	164.9*	5.91*	-6.2	199.8*	129.0	109.6
O=C(CCS(=O)(=O)c1ccccc1)Nc1ccc(-c2nc3ccccc3s2)cc1	170.3*	65.0	-71.5	164.8*	7.21*	.	239.9*	113.2	89.3
COc1ccc(C(=O)c2sc3nc(-c4ccccc4)ccc3c2N)cc1	-4.8	99.6	-8.6	107.7	1.01	.	.	.	.
CCS(=O)(=O)N1Cc2ccccc2CC1C(=O)Nc1nc2ccccc2s1 (stereo not given)	209.6*	82.6	-82.4	173.5*	0.91	.	230.2*	122.6	119.4*
COc1cc(NC(=O)c2ccccc2Cl)ccc1NC(=O)c1cccs1	84.7	88.9	-53.5	152.6*	1.31	-35.1	181.3*	134.4*	98.5
COc1ccc(NC(=O)/C(Cl)=C(/Cl)S(=O)Cc2ccc(Cl)cc2)cn1 (stereo not given)	-95.9	79.3	-202.4	291.5*	0.18	-11.2	278.2*	46.9	101.0
CC1C/C(=C/c2ccccn2)C(=O)/C(=C/c2ccccn2)C1 (stereo not given)	-97.5	53.2	-142.3	234.8*	0.15	.	120.4	87.3	79.2
Cc1ccccc1-c1nnc(Cc2ccccc2)o1	71.4	97.7	-60.7	153.6*	2.46	1.7	175.4*	135.3*	108.4
Cc1ccc(C(=O)N2CCOCC2)c(F)c1F	-28.5	103.7	0.8	97.4	1.38	.	.	.	.
CCCN1C(=O)C2(SC(NC(C)=O)=NN2C(C)=O)c2cc(C)ccc21 (stereo not given)	-4.0	98.9	1.0	97.4	1.28	15.7	.	.	.
N#C/C(=C/c1ccc(N2CCOCC2)o1)C(=O)Nc1ccccc1	162.1*	95.9	-63.9	159.5*	4.38*	.	194.8*	130.3	98.1
Cc1oc2cc3c(C(=O)N4CCN(c5ccccc5)CC4)c(C)oc3cc2c1C(=O)N1CCN(c2ccccc2)CC1	7.2	102.7	4.1	96.2	.	.	.	.	.
c1ccc(-c2noc(-c3ccno3)n2)nc1	.	.	.	.	.	5.8	.	.	.
O=C(Nc1ccc2nc3ccccc3nc2c1)c1ccccc1	197.9*	79.1	-99.8	190.0*	3.78*	.	229.9*	135.9*	99.8
Cc1ccc(OCC(=O)N2CCc3ccccc32)cc1	156.3*	100.1	-62.0	155.2*	2.65	-0.2	191.5*	134.0*	104.5
COC(=O)CCCC(=O)N1CCCC(C(=O)c2ccc(OC)cc2C)C1 (stereo not given)	-11.1	94.0	3.4	95.1	1.35	0.0	.	.	.
C=CCn1c(SCC(=O)Nc2ccc(-c3nc4ccc(C)cc4s3)cc2)nnc1-c1ccccc1	146.0*	78.1	-60.9	155.6*	1.05	-17.1	198.2*	110.3	93.8
Cc1ccc(Nc2nc(N)nc(CCl)n2)c(C)c1	.	.	.	.	.	-10.4	.	.	.
COc1ccc([C@@H]2[C@@H]3C(=O)N(C(C)(C)C)C(=O)[C@@H]3[C@]3(C)C(=O)N(c4ccc(C(F)(F)F)cc4)C(=O)N23)cc1	.	.	.	.	.	1.0	.	.	.
CCOc1ccc2nc(SCC#N)c(C#N)cc2c1	18.7	82.0	-71.1	165.0*	1.72	.	165.6*	111.0	86.2
O=C(NC(=S)Nc1ccc(F)cc1)c1ccc2c(c1)OCCO2	212.6*	84.1	-58.9	152.5*	2.06	.	210.7*	130.0	100.7
CSCCC(NC(N)=O)C(=O)Nc1cccc(C#N)c1 (stereo not given)	4.6	102.0	0.3	98.0	1.06	-7.0	.	.	.
SMILES	APP 5'UTR act	STAT3 activator	STAT1 blocker	STAT1 act	NF-kB expr up	Pf gametocyte	STAT1 activ conf	NFkB act STAT1ct	STAT3 act STAT1c
COc1ccc2oc(=Nc3ccc(C(=O)O)cc3)c(C(=O)NCc3ccco3)cc2c1	15.7	101.0	1.2	97.5	1.21	16.1	.	.	.
COC(=O)c1cn[nH]c1NC(=S)Nc1ccccc1C	-1.5	106.1	-55.5	151.0*	1.71	.	169.5*	129.2	116.9*
O=C(Nc1nnc(C2=COCCO2)o1)c1ccc(S(=O)(=O)N2CCCCC2)cc1	-10.8	105.6	-1.2	99.2	1.36	-4.0	.	.	.
Cc1ccc(NC2=C/C(=N/S(=O)(=O)c3cccs3)c3ccccc3C2=O)cc1	77.4	126.5	-17.8	115.9	0.77	.	.	.	.
N#C/C(=C\c1cccnc1)c1nc2c(s1)CCCC2	146.9*	105.4	-70.9	165.2*	4.16*	-4.5	184.6*	133.0	101.8
O=C(Nc1ccc(/C=C/c2nc3ccccc3o2)cc1)c1c(F)cccc1F	208.3*	86.7	-81.7	175.1*	2.07	-26.2	205.2*	130.7	105.2
Cc1nc(C(=O)Nc2cc(F)cc(Cl)c2)sc1C1(C)CC(c2ccccc2)=NO1 (stereo not given)	.	.	.	.	.	17.8	.	.	.
CCC(C(=O)Nc1ccc(C(=O)N2CCCC2)cc1)c1ccccc1 (stereo not given)	4.8	94.8	-1.3	100.1	1.07	.	.	.	.
CC(C)(C)c1ccc(OCc2nc(-c3ccccn3)no2)c(Br)c1	164.4*	108.5	-62.8	158.0*	3.73*	.	218.7*	142.9*	130.8*
CCN1CCN(c2ncnc3c2cnn3-c2ccccc2)CC1	33.9	95.5	-18.8	117.0	1.82	.	.	.	.
O=C(NC(=S)Nc1cnc2ccccc2c1)c1ccccc1	122.2	122.6	-64.2	155.2*	3.97*	0.1	186.0*	123.0	132.3*
COc1ccc(Nc2oc(-c3ccc(Cl)cc3)nc2C#N)cc1	13.9	108.9	-80.7	173.7*	3.3*	.	208.5*	134.7*	124.3*
Cc1ccnc(NC(=O)Nc2ccc(Br)cc2Cl)c1	164.9*	99.4	-75.0	167.5*	1.12	-12.7	256.8*	120.5	104.4
Nc1nc(-c2ccc(F)cc2)cs1	-2.4	100.4	-14.4	113.1	1.67	-5.2	.	.	.
N#C/C(=N/Nc1ccc([N+](=O)[O-])cc1)C(=N)N1CCCCC1	174.0*	96.9	-80.8	173.7*	8.1*	-5.5	249.3*	142.7*	121.8*
CN1C(=O)/C(=C\c2ccco2)N=C1c1ccc(Cl)cc1Cl	.	.	.	.	.	-0.1	.	.	.
CCOCc1nnc(NC(=O)c2cccc(OC)c2)s1	22.1	101.5	-19.8	117.1	2.87	-7.5	.	.	.
Cn1cc(C(CO)Cc2ccccc2)c2ccccc21 (stereo not given)	.	.	.	.	.	-2.3	.	.	.
